High-throughput results: PubChem, several laboratories
In the library only some 2.9% were active in any assay of this set; here they are far more common.
Insulin prom up: MIN6 insulin promoter up-regulation; MIN6 insulin promoter-GFP reporter, high-content imaging; hits give high values; AID 1625; z-score at 5 µM; actives 0.3% (n = 190,000);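 active means z-score above 3 at 5 µM with at least 500 cells counted in the well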
b-catenin transl: beta-catenin nuclear translocation modulation | nuclear translocation activity, % at 5 µM | actives 0.3% (n = 190,000) | AID 1665 | HeLa beta-catenin nuclear translocation, immunofluorescence imaging;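 active means nuclear translocation activity above 50% at 5 µM, with a well cell count of 50 or more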;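 further: per-cell ratio of nuclear to cytoplasmic median beta-catenin stain intensity; plate controls were DMSO negative control for no effect and GSK-3 inhibitor IX positive control for full effect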
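System: HeLa cells, endogenous beta-catenin; compound dosing: 5 µM primary single dose, 0.1% DMSO, 0.02–20 µM confirmation series; incubation: 24 h compound exposure at 37°C, 5% CO2; signal: beta-catenin immunofluorescence imaging with DAPI; evaluation: % activation, nuclear-to-cytoplasmic median beta-catenin signal ratio per cell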
Wee1 stabilizer: human Wee1 degradation inhibition, primary screen | HeLa Luc-Wee1K328M stability, luciferase luminescence; 100% = proteasome inhibitor MG132 effect | actives 1.2% (n = 220,000) | reporter increase, % at 5 µM | P30291 | AID 1321;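 active means activation above the mean of all tested compounds plus 3 SD, set per screening run, cut at about 8.8% in these data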;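 further: cells exposed to compound for 20 h before luminescence read; 0% = DMSO alone and 100% = MG132 at 30 µM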
Target sequence (P30291 whole entry K328M): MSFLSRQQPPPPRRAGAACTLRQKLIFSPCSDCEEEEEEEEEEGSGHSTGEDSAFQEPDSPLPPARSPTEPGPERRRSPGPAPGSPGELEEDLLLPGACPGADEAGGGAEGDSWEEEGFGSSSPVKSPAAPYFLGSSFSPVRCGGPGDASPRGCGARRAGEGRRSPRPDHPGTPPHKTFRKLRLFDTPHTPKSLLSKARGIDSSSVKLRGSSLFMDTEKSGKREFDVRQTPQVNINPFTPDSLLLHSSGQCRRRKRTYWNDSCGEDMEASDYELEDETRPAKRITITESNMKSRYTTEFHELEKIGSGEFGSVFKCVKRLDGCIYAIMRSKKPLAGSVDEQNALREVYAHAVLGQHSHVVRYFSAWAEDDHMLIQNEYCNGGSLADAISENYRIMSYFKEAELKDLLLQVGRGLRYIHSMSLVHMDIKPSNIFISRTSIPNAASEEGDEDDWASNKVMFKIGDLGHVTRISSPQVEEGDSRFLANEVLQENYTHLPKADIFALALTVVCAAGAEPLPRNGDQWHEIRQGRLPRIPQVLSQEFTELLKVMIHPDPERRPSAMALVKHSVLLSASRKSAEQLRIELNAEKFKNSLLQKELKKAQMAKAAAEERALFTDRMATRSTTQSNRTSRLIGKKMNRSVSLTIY
Autophagy mod: alters autophagy in cells; MEF GFP-LC3 puncta imaging; test concentration mostly 10 µM; calls only at 10 µM (by protocol); actives 0.98% (n = 190,000); AID 463193;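 active means percentage of spot-positive cells more than 3 SD above its plate mean, without a fluorescence outlier flag or 80% toxicity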;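 further: spot-positive cell cutoff set from DMSO-treated cells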
MT stabilize HCS: stabilizes microtubules in HeLa cells; HeLa tubulin immunostaining HCS, 24 h; share of cells brighter than vehicle mean+2SD; AID 2205; actives 0.83% (n = 200,000); % tubulin-high responders, % at 10 µM;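 active means plate Z-score above 3 for both tubulin-high and condensed-nucleus cell shares, with cell loss under 80%, at 10 µM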;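 further: anti alpha tubulin signal scored within the nucleus-defined area of each cell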
Active calls of the source: *; i = inactive; ? = inconclusive; . = no result given; + = active, no number.

SMILES | Insulin prom up | b-catenin transl | Wee1 stabilizer | Autophagy mod | MT stabilize HCS
CCCCCCn1nc(C(=O)Nc2nc3c(s2)CCCC3)c2ccccc2c1=O | -0.31 | 6 | -1 | i | 5
COC(=O)c1sc(N)c(C(=O)OC)c1COC(=O)[C@@H](NS(=O)(=O)c1cccc(Cl)c1)C(C)C | . | 4 | -4 | i | 3
COc1cc(C2C(C#N)=C(N)Oc3cc(C)oc(=O)c32)cc(OC)c1OC (stereo not given) | -0.11 | 0 | -2 | . | .
CCN(CC(=O)Nc1ccccc1OC)C(=O)COc1ccc2ccccc2c1 | -0.28 | -2 | 3 | i | 2
CCOC(=O)c1[nH]c2ccc(OC)cc2c1NC(=O)OC | 1.6 | -3 | -1 | i | 3
Cc1ccc(OCCn2c(NC(=O)c3ccco3)nc3ccccc32)cc1 | 0.52 | -6 | 1 | i | i
Cc1ccc(-n2c(=O)c3sccc3n(CC(=O)NCc3ccco3)c2=O)cc1 | 1.2 | -1 | -3 | i | 4
COc1ccc(C(C)=O)cc1CSc1nc2ccccc2c(=O)n1-c1ccccc1 | -0.24 | 2 | -1 | i | 9
Cc1cc(=O)oc2cc(OCC(=O)Nc3cccc(S(=O)(=O)N(C)C)c3)ccc12 | 0.46 | . | 9.6* | i | 3
CCc1ccc2c(c1)cc(CN(C(=S)Nc1ccccc1)C1CC1)c1nnnn12 | 1.4 | -1 | -1 | + | 1
Cc1ccccc1S(=O)(=O)NC1=NCCCCC1 | . | 0 | -1 | i | 14*
O=C(COC(=O)Cn1cnc2ccccc21)Nc1cc2c(cc1Cl)C(=O)c1ccccc1C2=O | . | 0 | 11* | i | 3
O=C(c1ccc(Cl)c([N+](=O)[O-])c1)N1CCN(Cc2ccc3c(c2)OCO3)CC1 | -0.88 | 4 | 2 | i | 2
Cc1ccc(-c2nc3ccccc3c(=O)n2NC(=S)N(C)C)cc1 | -0.17 | -4 | 2 | i | 2
Cn1c(CCCOc2ccc(Cl)cc2Cl)nnc1SCC(=O)Nc1nccs1 | -0.46 | . | -1 | i | 1
C/C(=N/OCO/N=C(/C)c1ccc(F)cc1)c1ccc(F)cc1 | 0.08 | 0 | 2 | i | 6
CCN(CC)C(=O)CSc1nnnn1-c1ccc(F)c(Cl)c1 | 0.66 | 2 | -2 | i | 1
O=C(N/N=C/c1ccccc1Cl)c1[nH]c2ccc(Br)cc2c1-c1ccccc1 | -1 | 94* | 11* | i | 7
Cc1c2c(nc3c(C)cccc13)OC(C)C2 (stereo not given) | 0.15 | 1 | 0 | + | 6
O=c1c2cccnc2[nH]c(=S)n1CCCN1CCN(c2ccccc2F)CC1 | -0.75 | 1 | 1 | + | 3
O=C(NCc1ccccc1)c1cc[n+](CC(=O)c2cccs2)cc1 | -1 | 0 | 0 | . | .
Clc1ccc(Cn2ncc3c(NCc4ccccc4)ncnc32)c(Cl)c1 | -0.25 | 10 | -2 | i | 17*
COC(=O)c1ccc(Oc2cc(C)nc(SC)n2)cc1 | -2.2 | 8 | 2 | i | 51*
CN(CCOc1ccccc1)c1ccc(S(=O)(=O)N2CCCCC2)cn1 | -1.4 | -1 | -1 | i | 4
CN(C)c1ccc(N=Nc2cccc3ccoc23)cc1 | 0.41 | -1 | 9.0* | . | .
SMILES | Insulin prom up | b-catenin transl | Wee1 stabilizer | Autophagy mod | MT stabilize HCS
CNC(=O)COC(=O)c1ccc(-c2nc3ccccc3s2)s1 | . | -3 | 1 | i | 2
CCCCCc1ccc(OCCCC[n+]2cccc(C)c2)c(CCCCC)c1 | ? | 4 | 2 | i | 56*
Cc1cccc(C(=O)N/N=C/c2cc(Br)c(Br)o2)c1 | -0.29 | . | -2 | i | 11*
Cc1onc(-c2c(F)cccc2Cl)c1C(O)c1ccc(F)cc1 (stereo not given) | 0.4 | 4 | -1 | . | .
COC(=O)c1ccc(C(NC(=O)c2cccnc2)NC(=O)c2cccnc2)cc1 | -0.49 | 1 | -1 | + | 4
Cc1noc(C)c1COC(=O)C(c1ccccc1)c1ccccc1 | 1.7 | -3 | 6 | i | 4
Cc1nc(CNC(=O)CC2C(=O)NCCN2Cc2cccc(Oc3ccccc3)c2)cs1 (stereo not given) | 1 | -1 | -1 | i | 2
Cc1cccc(NC(=O)/C=C/c2ccc(Cl)cc2)n1 | -0.2 | -2 | 3 | i | 3
Cc1cc(NC(=O)CSc2nc(C(C)(C)C)nc3ccccc23)no1 | 0.76 | 11 | 0 | i | 14*
CC(=O)NC1=NN(C(C)=O)C(C)(c2cccs2)S1 (stereo not given) | -0.3 | 2 | 0 | i | 39*
COc1ccc(C2CC(c3cccs3)=Nc3ccccc3S2)cc1 (stereo not given) | . | -1 | -1 | i | 21*
COc1ccc(N2CCN(C(=S)NCCc3ccccc3)CC2)cc1 | . | . | 9.4* | i | 3
CC(C)=CCN1CCN(C/C(Cl)=C/c2ccccc2)CC1CCO (stereo not given) | 0.22 | 0 | -3 | . | .
COc1ccc(Cl)cc1C(=O)NNC(=O)CN1C(=O)C2CC=CCC2C1=O (stereo not given) | -0.43 | -1 | -3 | i | 2
Cc1cccc(Nc2nnc(SCC(=O)NC(=O)Nc3ccc4c(c3)OCCO4)s2)c1 | 0.25 | 1 | 2 | i | 2
CCc1cc(=O)oc2cc3occ(-c4ccc(OC)c(F)c4)c3cc12 | -1 | 66* | -5 | + | 10
COc1ccc(/C=N/Nc2nc(=O)[nH]nc2C)cc1OC | -0.04 | 0 | 2 | . | .
Cc1onc(NC(=O)c2ccc(Cl)cc2Cl)c1Br | -0.73 | 0 | -2 | i | 9
CSc1nc2ncc3c(n2n1)CC(C)(C)CC3=O | 0.57 | 1 | 8.9* | i | 4
Cc1cccc(N2CCN(C(=O)c3ccc4ncsc4c3)CC2)c1C | . | 150* | 3 | i | 43*
Cc1ccc(-n2ncc3c(=O)[nH]c(SC(C)C)nc32)cc1 | . | -2 | -2 | . | 6
CC(C)Oc1cccc(C(=O)C2CCCN(Cc3cnc(N4CCOCC4)s3)C2)c1 (stereo not given) | . | 1 | 2 | i | 2
CC(NC(=O)/C(C#N)=C1\N=C(NC(=O)c2cccs2)c2ccccc21)c1ccccc1 (stereo not given) | 4* | -2 | 2 | i | 3
CC(=O)Nc1ccc(NC(=O)COC(=O)c2c3c(nc4ccccc24)CCN(Cc2ccccc2)C3)cc1 | -0.84 | 1 | 2 | + | 7
Cc1ccc(-n2c3c(c(=O)[nH]c2=O)C(NS(=O)(=O)c2ccc(C)cc2)(C(F)(F)F)C(=O)N3)cc1 (stereo not given) | -0.09 | -1 | -1 | i | 2
O=C(/C=C/c1ccco1)Nc1ccc(N2CCCC2)cc1 | 0 | 7 | 2 | i | 25*
CCCCOC(=O)Cn1c2ccc(OC)cc2c2nc3ccccc3nc21 | 0.44 | -3 | -1 | + | 2
Cc1ccc(OCC(=O)N/N=C/c2cc([N+](=O)[O-])ccc2N2CCCCC2)cc1 | -0.58 | 2 | 1 | + | 4
CCc1ccc2oc(-c3cc(N)ccc3Cl)nc2c1 | . | -6 | 2 | i | 4
